Test results taken from ChEMBL document CHEMBL5506013, “Mitochondria-Selective Dicationic Small-Molecule Ligand Targeting G-Quadruplex Structures for Human Colorectal Cancer Therapy” (J Med Chem, 2024).
Calls of active or inactive are those of the source.

What was measured:
[1] = Drug localization in nucleus of human HCT-116 cells at 1 to 8 uM incubated for 1 hrs by hoechst33342 staining based live cell imaging analysis; format: ADME, subcellular; conditions: hct-116, 1 h, dose 1-8 µM
Quadruplex DNA [2] = experiment: Binding affinity to Mito 0.5-15 G4 DNA (unknown origin) assessed as change in melting temperature at 5 uM by circular dichroism spectroscopic analysis; format: nucleic-acid assay
Quadruplex DNA [3] = experiment: Binding affinity to mito 0.5-16 G4 DNA (unknown origin) assessed as increase in fluorescence intensity by fluorescence spectrophotometric analysis; format: nucleic-acid assay
Summary of the method: (§1)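 Oligonucleotides were pre-annealed at 95 °C for 10 min, then cooled slowly. Ligand (5 uM) was mixed with 20 uM DNA in buffer. Emission was collected over 550–800 nm, and enhancement was taken at 650 nm as F/F0.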

Quadruplex DNA [4] = experiment: Binding affinity to mito 78 G4 DNA (unknown origin) assessed as dissociation constant measured upto 150 secs by isothermal titration calorimetry assay; format: nucleic-acid assay
[5] = Drug localization in human HCT-116 cells transfected with Cy5-HP19 non G4 DNA at 4 uM incubated for 1 hr by hoechst33342 staining based analysis; format: ADME, cell-based; conditions: hct-116, 1 h
Summary of the method: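 HCT116 cells transfected with Cy5-labelled DNA (excitation 635 nm) for 24 h. Ligand 4 uM added for 1 h, then Hoechst33342 1 uM for 30 min. Colocalization of ligand with Cy5 quantified by Pearson r from confocal images.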

HCT-116 [6] = experiment: Induction of cell cycle arrest in human HCT-116 cells assessed as accumulation of cells at G0/G1 phase at 1 to 4 uM measured after 72 hrs by PI staining based flow cytometry analysis (reference value: 50.66%); format: functional; conditions: dose 1-4 µM
Summary of the method: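 HCT116 cells treated at 0-4 uM for 72 h. Cell-cycle distribution measured by flow cytometry and G0/G1 percentage recorded.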

[7] = Drug localization in human HCT-116 cells by measuring red foci at 4 uM incubated for 1 hr in presence of FCCP by hoechst33342 staining based analysis; format: ADME, cell-based; conditions: hct-116, 1 h
Summary of the method: (§2)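 Pretreatment of live HCT116 cells: FCCP 1 uM for 20 min, cyclosporin A 1 uM for 24 h, DMOG 100 uM for 24 h, or MitoPDS at several concentrations for 3 h (applied after dye loading). Cells loaded with ligand 4 uM (excitation 488 nm) for 1 h and Hoechst33342 1 uM for 30 min. Red foci counted by confocal imaging in 100 cells. Mean ± SEM, t test.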

[8] = Drug localization in human HCT-116 cells by measuring red foci at 4 uM incubated for 1 hr in presence of MitoPDS by hoechst33342 staining based analysis; format: ADME, cell-based; conditions: hct-116, 1 h; summary of the method: as §2
HCT-116 [9] = experiment: Induction of DNA damage in human HCT-116 assessed as increase in gammaH2AX level at upto 4 uM incubated for 72 hrs in presence of MitoTEMPOL by Western blot analysis; format: functional, cell-based
Quadruplex DNA [10] = experiment: Binding affinity to Mut 78 G4 DNA (unknown origin) assessed as increase in fluorescence intensity by fluorescence spectrophotometric analysis; format: nucleic-acid assay; summary of the method: as §1
HCT-116 [11] = experiment: Downregulation of ND2 mRNA level in human HCT-116 cells at 0 to 4 uM measured after 48 hrs by qRT-PCR analysis; format: functional, cell-based; conditions: dose 0-4 µM
[12] = Drug localization in human HCT-116 cells overexpressing eBFP tagged Pif1 by measuring red foci at 4 uM incubated for 1 hr by hoechst33342 staining based analysis; format: ADME, cell-based; conditions: hct-116, 1 h
Summary of the method: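 HCT116 cells overexpressing eBFP-tagged Pif1 (excitation 405 nm), with an eBFP-only control. Cells incubated with ligand 4 uM (excitation 488 nm) for 1 h, then red foci imaged by confocal microscopy in 100 cells. Mean ± SEM, t test.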

[13] = Drug localization in lysosome of living human HCT-116 cells assessed as colocalization at 4 uM incubated for 1 hr by lyso-tracker blue staining based analysis; format: ADME, subcellular; conditions: hct-116, 1 h
HCT-116 [14] = experiment: Downregulation of ATP8 mRNA level in human HCT-116 cells at 0 to 4 uM measured after 48 hrs by qRT-PCR analysis; format: functional, cell-based; conditions: dose 0-4 µM
Quadruplex DNA [15] = experiment: Binding affinity to mito 81 G4 DNA (unknown origin) assessed as increase in fluorescence intensity by fluorescence spectrophotometric analysis; format: nucleic-acid assay
Summary of the method: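 Fluorescence titration in buffer. Ligand at 5 uM mixed with 20 uM pre-annealed DNA (95 °C for 10 min, slow cooling). Emission collected at 550-800 nm and monitored at 650 nm. Result reported as fold enhancement F/F0 over ligand alone.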

HCT-116 [16] = experiment: Antitumor activity against human HCT-116 cells xenografted in Balb/c nude mouse model assessed as reduction in tumor weight at 5 mg/kg, iv administered every two days for 16 days relative to control; format: functional; set-up: scale not given: the % may be the effect or the level left; conditions: time 16 day
Summary of the method: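 Male Balb/c nude mice carrying HCT116 xenografts, 6 per group. Dosing was intravenous every two days at 5 mg/kg, with a PBS-injected control group. Body weight and tumour growth were tracked. Tumours were excised and weighed after 16 days.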

[17] = Drug localization in human HCT-116 cells overexpressing […] by measuring red foci at 4 uM incubated for 1 hr by hoechst33342 staining based analysis; format: ADME, cell-based; conditions: hct-116, 1 h
HCT-116 [18] = experiment: Induction of morphological changes in human HCT-116 cells at 4 uM by microscopy based analysis; format: functional, cell-based
Summary of the method: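 HCT116 and HFF1 cells treated with ligand at 4 uM alongside untreated controls. Morphology examined by microscopy at 100x.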

HCT-116 [19] = experiment: Induction of DNA damage in human HCT-116 assessed as increase in tail length at upto 4 uM incubated for 72 hrs in presence of MitoTEMPO by comet assay; format: functional, cell-based
[20] = Toxicity in BALB/c nude mouse assessed as change in neutrophil count at 5 mg/kg, iv administered every two days for 16 days; format: organism-based; conditions: in vivo, 384 h, time 16 day
Summary of the method: (§3)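 HCT116 xenograft-bearing male Balb/c nude mice (6/group) dosed iv at 5 mg/kg every two days or with PBS. Whole blood collected at sacrifice on day 16 for hematology parameters.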

HCT-116 [21] = experiment: Downregulation of COX3 protein level in human HCT-116 cells at upto 4 uM incubated for 48 hrs by Western blot analysis; format: functional, cell-based
HCT-116 [22] = experiment: Downregulation of ND3 mRNA level in human HCT-116 cells at 0 to 4 uM measured after 48 hrs by qRT-PCR analysis; format: functional, cell-based; conditions: dose 0-4 µM
HCT-116 [23] = experiment: Downregulation of ATP6 protein level in human HCT-116 cells at upto 4 uM incubated for 48 hrs by Western blot analysis; format: functional, cell-based
HCT-116 [24] = experiment: Downregulation of COX1 protein level in human HCT-116 cells at upto 4 uM incubated for 48 hrs by Western blot analysis; format: functional, cell-based
[25] = Toxicity in BALB/c nude mouse assessed as effect on spleen at 5 mg/kg, iv measured after 16 hrs post injection by H and E staining based analysis; format: organism-based; conditions: in vivo
[26] = Toxicity in BALB/c nude mouse assessed as change in lymphocyte count at 5 mg/kg, iv administered every two days for 16 days; format: organism-based; conditions: in vivo, 384 h, time 16 day; summary of the method: as §3
DNA = experiment: Binding affinity to HP19 DNA (non-G4 DNA) (unknown origin) assessed as increase in CD signal at 5 uM by circular dichroism spectroscopic analysis; format: nucleic-acid assay
Quadruplex DNA [27] = experiment: Binding affinity to Mito 0.5-16 G4 DNA (unknown origin) assessed as increase in CD signal at 5 uM at 290 nM by circular dichroism spectroscopic analysis; format: nucleic-acid assay

C(=C\c1ccc2ccccc2[n+]1CCCCCCCC[n+]1c(/C=C/c2ccc(N3CCCCC3)cc2)ccc2ccccc21)/c1ccc(N2CCCCC2)cc1.[I-].[I-]
Non-Toxic: Activity [20] | Activity [25] | Activity [26]
66.01%: Activity (HCT-116 [6])
Active: Drug uptake [17]
70%: Activity (HCT-116 [16])
60 nM: Kd (Quadruplex DNA [4])
inactive: Activity (HCT-116 [9]) | Activity (Quadruplex DNA [10]) | Activity (HCT-116 [19]) | Activity (DNA)
Not Active: Drug uptake [1] | Drug uptake [5] | Drug uptake [7] | Drug uptake [8] | Drug uptake [12] | Drug uptake [13]
active: Activity (Quadruplex DNA [3]) | Activity (HCT-116 [11]) | Activity (HCT-116 [14]) | Activity (Quadruplex DNA [15]) | Activity (HCT-116 [18]) | Activity (HCT-116 [21]) | Activity (HCT-116 [22]) | Activity (HCT-116 [23]) | Activity (HCT-116 [24]) | Activity (Quadruplex DNA [27])
3.6 °C: ΔTm (Quadruplex DNA [2])
